According to ChEMBL document CHEMBL1129264, “Mercaptoacyl dipeptides as orally active dual inhibitors of angiotensin-converting enzyme and neutral endopeptidase” (1996):
One block for each compound: values may come before it.

Legend:
[1] = biological target: T1, Angiotensin-converting enzyme (Rattus norvegicus) (UniProt P47820); test: Compound was tested for plasma inhibition of Angiotensin I converting enzyme activity in the conscious rat. Expressed as Inhibition of AI pressor response at 2 hr at a dose of 13.7 mg/kg po; assay type: organism-based; parameters: dose 13.7 mg/kg
T1 sequence (whole entry): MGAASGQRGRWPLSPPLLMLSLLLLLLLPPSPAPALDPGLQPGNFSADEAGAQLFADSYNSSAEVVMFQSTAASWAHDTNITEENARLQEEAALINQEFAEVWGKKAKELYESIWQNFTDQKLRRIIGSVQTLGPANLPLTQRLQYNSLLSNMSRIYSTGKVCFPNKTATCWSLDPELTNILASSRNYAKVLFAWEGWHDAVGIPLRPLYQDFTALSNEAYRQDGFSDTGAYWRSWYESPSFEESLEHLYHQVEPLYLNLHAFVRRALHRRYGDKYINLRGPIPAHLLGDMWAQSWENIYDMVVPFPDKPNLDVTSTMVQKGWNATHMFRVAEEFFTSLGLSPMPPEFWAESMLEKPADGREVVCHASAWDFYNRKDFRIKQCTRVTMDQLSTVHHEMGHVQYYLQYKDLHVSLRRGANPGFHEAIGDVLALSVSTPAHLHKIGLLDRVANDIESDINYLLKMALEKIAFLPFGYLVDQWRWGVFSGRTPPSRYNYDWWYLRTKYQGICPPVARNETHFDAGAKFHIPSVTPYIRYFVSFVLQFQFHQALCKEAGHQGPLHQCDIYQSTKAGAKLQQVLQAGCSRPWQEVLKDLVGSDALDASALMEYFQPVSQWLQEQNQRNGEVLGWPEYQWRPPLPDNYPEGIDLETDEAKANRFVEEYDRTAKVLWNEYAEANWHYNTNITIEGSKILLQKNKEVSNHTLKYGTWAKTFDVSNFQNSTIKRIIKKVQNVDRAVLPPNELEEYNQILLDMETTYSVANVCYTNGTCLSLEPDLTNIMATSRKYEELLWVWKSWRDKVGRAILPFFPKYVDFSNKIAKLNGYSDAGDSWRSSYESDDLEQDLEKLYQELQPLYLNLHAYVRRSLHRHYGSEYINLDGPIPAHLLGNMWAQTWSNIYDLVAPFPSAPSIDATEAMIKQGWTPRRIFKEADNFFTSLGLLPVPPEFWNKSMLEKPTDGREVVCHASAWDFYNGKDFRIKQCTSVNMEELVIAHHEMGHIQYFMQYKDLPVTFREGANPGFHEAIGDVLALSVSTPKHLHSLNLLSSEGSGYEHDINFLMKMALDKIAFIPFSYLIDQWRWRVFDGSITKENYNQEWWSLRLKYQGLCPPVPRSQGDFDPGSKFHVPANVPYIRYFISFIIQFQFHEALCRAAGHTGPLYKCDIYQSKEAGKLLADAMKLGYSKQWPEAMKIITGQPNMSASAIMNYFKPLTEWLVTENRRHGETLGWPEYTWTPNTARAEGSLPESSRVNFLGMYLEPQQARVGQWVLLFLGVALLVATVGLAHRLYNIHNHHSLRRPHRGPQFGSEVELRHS
In short: (§1)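 Male conscious normotensive Sprague-Dawley rats (275-390 g), given femoral arterial and venous catheters under methohexital sodium (75 mg/kg ip) anesthesia. Next day, pressor responses to three angiotensin-I challenges (300 ng/kg iv) recorded by direct arterial pressure. Compound then dosed orally, and AI challenge repeated at set times. Each post-dose response compared with the mean of the three baseline responses, giving % inhibition.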

[2] = biological target: T1, Angiotensin-converting enzyme (Rattus norvegicus); test: Compound was tested for plasma inhibition of Angiotensin I converting enzyme activity in the conscious rat. Expressed as Inhibition of AI pressor response at 1 hr at a dose of 13.7 mg/kg po; assay type: organism-based; parameters: dose 13.7 mg/kg; in short: as §1
[3] = biological target: T1, Angiotensin-converting enzyme (Rattus norvegicus); test: Compound was tested for plasma inhibition of Angiotensin I converting enzyme activity in the conscious rat. Expressed as Inhibition of AI pressor response at 4 hr at a dose of 13.7 mg/kg po; assay type: organism-based; parameters: dose 13.7 mg/kg
In short: (§2)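 Male conscious normotensive Sprague-Dawley rats (275-390 g), prepared under methohexital sodium (75 mg/kg ip) with femoral arterial and venous catheters. The next day, pressor responses to three angiotensin-I challenges (300 ng/kg iv) were recorded. Compound was then given orally and angiotensin-I challenges were repeated at set times. Percent inhibition is relative to the mean of the three baseline responses.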

[4] = biological target: T1, Angiotensin-converting enzyme (Rattus norvegicus); test: Compound was tested for plasma inhibition of Angiotensin I converting enzyme activity in the conscious rat. Expressed as Inhibition of AI pressor response at 6 hr at a dose of 13.7 mg/kg po; assay type: organism-based; parameters: dose 13.7 mg/kg; in short: as §2
Rattus norvegicus [5] = test: Plasma ANF Concentration in the Conscious Rat at a dose of 13.7(po)mg/kg at 0.5 h; assay type: functional
In short: (§3)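 Male Sprague-Dawley rats (275-390 g), catheterized in femoral artery and vein under ketamine (150 mg/kg)/acepromazine, tethered and recovered 24 h, studied conscious. Continuous iv rat ANF(99-126) infusion at 450 ng/kg/min for 5 h; baseline blood at 60 min, then oral dosing, sampling at 30-240 min.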

Rattus norvegicus [6] = test: Plasma ANF Concentration in the Conscious Rat at a dose of 13.7(po)mg/kg at 1 h; assay type: functional; in short: as §3
Rattus norvegicus [7] = test: Plasma ANF Concentration in the Conscious Rat at a dose of 13.7(po)mg/kg at 2 h; assay type: functional; in short: as §3
Rattus norvegicus [8] = test: Plasma ANF Concentration in the Conscious Rat at a dose of 13.7(po)mg/kg at 4 h; assay type: functional; in short: as §3
[9] = biological target: T1, Angiotensin-converting enzyme (Rattus norvegicus); test: Compound was tested for plasma inhibition of Angiotensin I converting enzyme activity in the conscious rat. Expressed as Inhibition of AI pressor response at 2 hr at a dose of 12.7 mg/kg po; assay type: organism-based; parameters: dose 12.7 mg/kg; in short: as §1
[10] = biological target: T1, Angiotensin-converting enzyme (Rattus norvegicus); test: Compound was tested for plasma inhibition of Angiotensin I converting enzyme activity in the conscious rat. Expressed as Inhibition of AI pressor response at 6 hr at a dose of 12.7 mg/kg po; assay type: organism-based; parameters: dose 12.7 mg/kg; in short: as §2
[11] = biological target: T1, Angiotensin-converting enzyme (Rattus norvegicus); test: Compound was tested for plasma inhibition of Angiotensin I converting enzyme activity in the conscious rat. Expressed as Inhibition of AI pressor response at 1 hr at a dose of 12.7 mg/kg po; assay type: organism-based; parameters: dose 12.7 mg/kg; in short: as §1
[12] = biological target: T1, Angiotensin-converting enzyme (Rattus norvegicus); test: Compound was tested for plasma inhibition of Angiotensin I converting enzyme activity in the conscious rat. Expressed as Inhibition of AI pressor response at 4 hr at a dose of 12.7 mg/kg po; assay type: organism-based; parameters: dose 12.7 mg/kg; in short: as §1
Rattus norvegicus [13] = test: Plasma ANF Concentration in the Conscious Rat at a dose of […]; assay type: functional; details: in the assay text read “12.7(po)mg/kg” for “12.4(po)mg/kg”
In short: (§4)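 Male Sprague-Dawley rats (275-390 g) received femoral artery and vein catheters under ketamine (150 mg/kg)/acepromazine and recovered for 24 h, tethered, before study conscious. ratANF(99-126) was infused at 450 ng/kg/min iv for 5 h. Baseline blood was drawn at 60 min into the infusion, then compound was given po.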

Rattus norvegicus [14] = test: Plasma ANF Concentration in the Conscious Rat at a dose of 12.7(po)mg/kg at 0.5 h; assay type: functional; in short: as §4
Rattus norvegicus [15] = test: Plasma ANF Concentration in the Conscious Rat at a dose of 12.7(po)mg/kg at 1 h; assay type: functional; in short: as §4
Rattus norvegicus [16] = test: Plasma ANF Concentration in the Conscious Rat at a dose of 12.7(po)mg/kg at 4 h; assay type: functional; in short: as §4
[17] = biological target: T1, Angiotensin-converting enzyme (Rattus norvegicus); test: Compound was tested for plasma inhibition of Angiotensin I converting enzyme activity in the conscious rat. Expressed as Inhibition of AI pressor response at 2 hr at a dose of 12.4 mg/kg po; assay type: organism-based; parameters: dose 12.4 mg/kg; in short: as §1
[18] = biological target: T1, Angiotensin-converting enzyme (Rattus norvegicus); test: Compound was tested for plasma inhibition of Angiotensin I converting enzyme activity in the conscious rat. Expressed as Inhibition of AI pressor response at 1 hr at a dose of 12.4 mg/kg po; assay type: organism-based; parameters: dose 12.4 mg/kg; in short: as §1
[19] = biological target: T1, Angiotensin-converting enzyme (Rattus norvegicus); test: Compound was tested for plasma inhibition of Angiotensin I converting enzyme activity in the conscious rat. Expressed as Inhibition of AI pressor response at 4 hr at a dose of 12.4 mg/kg po; assay type: organism-based; parameters: dose 12.4 mg/kg; in short: as §1
Rattus norvegicus [20] = test: Plasma ANF Concentration in the Conscious Rat at a dose of 12.4 (p.o.) mg/kg at 0.5 h; assay type: functional; in short: as §4
Rattus norvegicus [21] = test: Plasma ANF Concentration in the Conscious Rat at a dose of 12.4 (p.o.) mg/kg at 1 h; assay type: functional; in short: as §4
Rattus norvegicus [22] = test: Plasma ANF Concentration in the Conscious Rat at a dose of 12.4 (p.o.) mg/kg at 2 h; assay type: functional; in short: as §4
Rattus norvegicus [23] = test: Plasma ANF Concentration in the Conscious Rat at a dose of 12.4 (p.o.) mg/kg at 4 h; assay type: functional; in short: as §4
[24] = biological target: T1, Angiotensin-converting enzyme (Rattus norvegicus); test: Compound was tested for plasma inhibition of Angiotensin I converting enzyme activity in the conscious rat. Expressed as Inhibition of AI pressor response at 6 hr at a dose of 12.4 mg/kg po; assay type: organism-based; parameters: dose 12.4 mg/kg; in short: as §2

inhibition [1]: 86%
inhibition [2]: 88%
inhibition [3]: 73%
inhibition [4]: 64%
Structure (SMILES): CCN(CC)C(=O)COC(=O)[C@H](Cc1ccc(OC)cc1)NC(=O)C1(NC(=O)[C@H](SC(C)=O)C(C)C)CCCC1
Control (Rattus norvegicus [5]): 159%
Control (Rattus norvegicus [6]): 187%
Control (Rattus norvegicus [7]): 215%
Control (Rattus norvegicus [8]): 264%

inhibition [9]: 77%
inhibition [10]: 60%
inhibition [11]: 83%
inhibition [12]: 77%
Structure (SMILES): CC(=O)S[C@@H](C(=O)NC1(C(=O)N[C@@H](Cc2ccc(O)cc2)C(=O)OCCC(C)C)CCCC1)C(C)C
Control (Rattus norvegicus [13]): 236%
Control (Rattus norvegicus [14]): 178%
Control (Rattus norvegicus [15]): 235%
Control (Rattus norvegicus [16]): 251%

inhibition [17]: 78%
inhibition [18]: 76%
inhibition [19]: 70%
inhibition [24]: 72%
Structure (SMILES): CCCCOC(=O)[C@H](Cc1ccc(O)cc1)NC(=O)C1(NC(=O)[C@H](SC(C)=O)C(C)C)CCCC1
Control (Rattus norvegicus [20]): 131%
Control (Rattus norvegicus [21]): 133%
Control (Rattus norvegicus [22]): 178%
Control (Rattus norvegicus [23]): 185%
